Reference: ChEMBL document CHEMBL1287748, “Design, synthesis and in vitro antimalarial evaluation of triazole-linked chalcone and dienone hybrid compounds” (Bioorg Med Chem, 2010)

Columns and labels:
Plasmodium falciparum [1] = assay: Antimalarial activity against chloroquine-sensitive Plasmodium falciparum D10 after 48 hrs; type: functional, organism-based; settings: D10, 48 h
Procedure, shortened: (§1)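 P. falciparum asexual culture in RPMI 1640 with glucose, HEPES, hypoxanthine, 5% Albumax, bicarbonate and gentamicin, sorbitol-synchronized at ring stage when needed. DMSO stocks serially diluted twofold in medium and added to parasitized erythrocytes at 2% hematocrit. Incubation 48 h at 37 °C under 3% O2/4% CO2/93% N2. pLDH read-out with Malstat plus NBT/PES at 620 nm. Runs in duplicate on two occasions; IC50 fitted from dose–response curves.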

Plasmodium falciparum [2] = assay: Antimalarial activity against chloroquine-resistant Plasmodium falciparum Dd2 after 48 hrs; type: functional, organism-based; settings: Dd2, 48 h; procedure, shortened: as §1
Plasmodium falciparum [3] = assay: Antimalarial activity against chloroquine-resistant Plasmodium falciparum W2 after 48 hrs by FACS analysis in presence of 10 % human serum; type: functional, organism-based; settings: W2, 48 h
Procedure, shortened: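 W2 parasites grown in standard medium containing 10% human serum. Growth inhibition assay as in earlier published work, with parasite development scored by flow cytometry (FACS).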

[4] = Inhibition of beta-hematin formation assessed as equivalents of drug relative to hematin; type: functional
Procedure, shortened: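 Colorimetric assay quantifying a compound's inhibition of the conversion of hematin to beta-hematin. IC50 is expressed in equivalents of compound relative to hematin.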

Structure (SMILES)	IC50 (Plasmodium falciparum [1])	IC50 (Plasmodium falciparum [2])	IC50 (Plasmodium falciparum [3])	IC50 [4]
C#CCOc1ccc(/C=C/C(C)=O)cc1OC	9.7 µM	7.5 µM	> 20 µM	
COc1ccc(C(=O)/C=C/c2ccc(OCc3cn([C@H]4C[C@H](n5cc(C)c(=O)[nH]c5=O)O[C@@H]4CO)nn3)c(OC)c2)cc1	2.9 µM	6.1 µM	8 µM	
COc1ccc(C(=O)/C=C/c2ccc(OCc3cn([C@H]4C[C@H](n5cc(C)c(=O)[nH]c5=O)O[C@@H]4CO)nn3)c(OC)c2)c(OC)c1	1.5 µM	4.4 µM	5.4 µM	
COc1cc(/C=C/C(=O)c2ccc(OC)c(OC)c2OC)ccc1OCc1cn([C@H]2C[C@H](n3cc(C)c(=O)[nH]c3=O)O[C@@H]2CO)nn1	3.3 µM	3.7 µM	5.4 µM	
COc1cc(/C=C/C(=O)c2ccc(OC)c(OC)c2OC)ccc1OCc1cn(-c2ccnc3cc(Cl)ccc23)nn1	0.4 µM	0.4 µM	0.6 µM	0.2 equiv
COc1ccc(/C=C/C(=O)c2ccc(OCc3cn([C@H]4C[C@H](n5cc(C)c(=O)[nH]c5=O)O[C@@H]4CO)nn3)c(OC)c2)c(OC)c1	10.2 µM	11.8 µM	9 µM	
COc1cc(C(=O)/C=C/c2ccc(OC)c(OC)c2OC)ccc1OCc1cn([C@H]2C[C@H](n3cc(C)c(=O)[nH]c3=O)O[C@@H]2CO)nn1	5.4 µM	3.8 µM	7.1 µM	
COc1cc(C(=O)/C=C/c2ccc(Cl)cc2Cl)ccc1OCc1cn([C@H]2C[C@H](n3cc(C)c(=O)[nH]c3=O)O[C@@H]2CO)nn1	3.7 µM	1.9 µM	8.4 µM	
COc1cc(C(=O)/C=C/c2ccc(F)cc2)ccc1OCc1cn([C@H]2C[C@H](n3cc(C)c(=O)[nH]c3=O)O[C@@H]2CO)nn1	7.3 µM	6.1 µM	6.6 µM	
COc1cc(C(=O)/C=C/c2ccc(F)cc2F)ccc1OCc1cn([C@H]2C[C@H](n3cc(C)c(=O)[nH]c3=O)O[C@@H]2CO)nn1	3.9 µM	4.8 µM	7.1 µM	
COc1cc(C(=O)/C=C/c2ccc(OC)c(OC)c2OC)ccc1OCc1cn(-c2ccnc3cc(Cl)ccc23)nn1	0.3 µM	0.3 µM	0.5 µM	4.1 equiv
COc1ccc(/C=C/C(=O)/C=C/c2ccc(OCc3cn([C@H]4C[C@H](n5cc(C)c(=O)[nH]c5=O)O[C@@H]4CO)nn3)c(OC)c2)cc1	2.8 µM	1.5 µM	18.2 µM	
COc1ccc(/C=C/C(=O)/C=C/c2ccc(OCc3cn([C@H]4C[C@H](n5cc(C)c(=O)[nH]c5=O)O[C@@H]4CO)nn3)c(OC)c2)c(OC)c1	1.3 µM	1.2 µM	14.5 µM	
COc1cc(/C=C/C(=O)/C=C/c2ccc(OC)c(OC)c2OC)ccc1OCc1cn([C@H]2C[C@H](n3cc(C)c(=O)[nH]c3=O)O[C@@H]2CO)nn1	1.3 µM	2.4 µM	8.3 µM	
COc1cc(/C=C/C(=O)/C=C/c2ccc(Cl)cc2Cl)ccc1OCc1cn([C@H]2C[C@H](n3cc(C)c(=O)[nH]c3=O)O[C@@H]2CO)nn1	1.4 µM	1.7 µM	9.1 µM	
COc1cc(/C=C/C(=O)/C=C/c2ccc(F)cc2)ccc1OCc1cn([C@H]2C[C@H](n3cc(C)c(=O)[nH]c3=O)O[C@@H]2CO)nn1	1.7 µM	2.6 µM		
COc1cc(/C=C/C(=O)/C=C/c2ccc(F)cc2F)ccc1OCc1cn([C@H]2C[C@H](n3cc(C)c(=O)[nH]c3=O)O[C@@H]2CO)nn1	1.4 µM	1.7 µM	12.4 µM	
COc1ccc(/C=C/C(=O)/C=C/c2ccc(OCc3cn(-c4ccnc5cc(Cl)ccc45)nn3)c(OC)c2)c(OC)c1	5.1 µM	6.4 µM	> 20 µM	
COc1cc(/C=C/C(=O)/C=C/c2ccc(OC)c(OC)c2OC)ccc1OCc1cn(-c2ccnc3cc(Cl)ccc23)nn1	2.5 µM	2.1 µM	18.5 µM	
COc1cc(/C=C/C(C)=O)ccc1OCc1cn(-c2ccnc3cc(Cl)ccc23)nn1	0.8 µM	0.7 µM		
COc1ccc(/C=C/C(=O)/C=C/c2ccc(OCc3cn(-c4ccnc5cc(Cl)ccc45)nn3)c(OC)c2)cc1	3 µM	2.1 µM	5.3 µM	
COc1cc(/C=C/C(=O)/C=C/c2ccc(Cl)cc2Cl)ccc1OCc1cn(-c2ccnc3cc(Cl)ccc23)nn1	19 µM	16.8 µM	> 20 µM	
COc1cc(/C=C/C(=O)/C=C/c2ccc(F)cc2)ccc1OCc1cn(-c2ccnc3cc(Cl)ccc23)nn1	9.4 µM	9.3 µM	> 20 µM	
COc1cc(/C=C/C(=O)/C=C/c2ccc(F)cc2F)ccc1OCc1cn(-c2ccnc3cc(Cl)ccc23)nn1	10.2 µM	6.5 µM	> 20 µM	
Clc1ccc2c(-n3cc(COc4ccccc4)nn3)ccnc2c1	> 20 µM	> 20 µM		

Structure (SMILES)	IC50 (Plasmodium falciparum [1])	IC50 (Plasmodium falciparum [2])	IC50 (Plasmodium falciparum [3])	IC50 [4]
COc1cc(C=O)ccc1OCc1cn(-c2ccnc3cc(Cl)ccc23)nn1	> 20 µM	> 20 µM		
C#CCOc1ccc(C(=O)/C=C/c2ccc(Cl)cc2Cl)cc1OC	3.3 µM	2.8 µM	5 µM	
C#CCOc1ccc(C(=O)/C=C/c2ccc(F)cc2)cc1OC	7.2 µM	7.7 µM	> 20 µM	
C#CCOc1ccc(C(=O)/C=C/c2ccc(F)cc2F)cc1OC	> 20 µM	5.2 µM	9.4 µM	
C#CCOc1ccc(/C=C/C(=O)/C=C/c2ccc(OC)cc2)cc1OC	11.8 µM	10.7 µM	> 20 µM	
C#CCOc1ccc(/C=C/C(=O)/C=C/c2ccc(OC)cc2OC)cc1OC	5.4 µM	4 µM	18.9 µM	
C#CCOc1ccc(/C=C/C(=O)/C=C/c2ccc(OC)c(OC)c2OC)cc1OC	0.9 µM	1.4 µM	9.2 µM	
C#CCOc1ccc(/C=C/C(=O)/C=C/c2ccc(Cl)cc2Cl)cc1OC	9.2 µM	9 µM	> 20 µM	
C#CCOc1ccc(/C=C/C(=O)/C=C/c2ccc(F)cc2)cc1OC	9.8 µM	6.5 µM	21.5 µM	
C#CCOc1ccc(/C=C/C(=O)/C=C/c2ccc(F)cc2F)cc1OC	11.9 µM	9.3 µM	> 20 µM	
COc1ccc(C(=O)/C=C/c2ccc(OCc3cn(-c4ccnc5cc(Cl)ccc45)nn3)c(OC)c2)cc1	0.6 µM	2.2 µM	5 µM	
COc1ccc(C(=O)/C=C/c2ccc(OCc3cn(-c4ccnc5cc(Cl)ccc45)nn3)c(OC)c2)c(OC)c1	0.04 µM	0.07 µM	0.09 µM	1.6 equiv
COc1ccc(/C=C/C(=O)c2ccc(OCc3cn(-c4ccnc5cc(Cl)ccc45)nn3)c(OC)c2)c(OC)c1	5.2 µM	11.7 µM	6.6 µM	Not Active
COc1cc(C(=O)/C=C/c2ccc(Cl)cc2Cl)ccc1OCc1cn(-c2ccnc3cc(Cl)ccc23)nn1	6 µM	1.9 µM	11.5 µM	
COc1cc(C(=O)/C=C/c2ccc(F)cc2)ccc1OCc1cn(-c2ccnc3cc(Cl)ccc23)nn1	7.4 µM	1.6 µM	6.9 µM	4.8 equiv
COc1cc(C(=O)/C=C/c2ccc(F)cc2F)ccc1OCc1cn(-c2ccnc3cc(Cl)ccc23)nn1	4.1 µM	2.1 µM	10.6 µM	1.6 equiv
COc1cc(/C=C/C(C)=O)ccc1OCc1cn([C@H]2C[C@H](n3cc(C)c(=O)[nH]c3=O)O[C@@H]2CO)nn1	12 µM	16.4 µM		
[N-]=[N+]=Nc1ccnc2cc(Cl)ccc12	> 20 µM	> 20 µM	> 20 µM	
C#CCOc1ccc(/C=C/C(=O)c2ccc(OC)cc2OC)cc1OC		4.3 µM		0.5 equiv
C#CCOc1ccc(/C=C/C(=O)c2ccc(OC)cc2)cc1OC		13.5 µM		
C#CCOc1ccc(/C=C/C(=O)c2ccc(OC)c(OC)c2OC)cc1OC		2.8 µM		
C#CCOc1ccc(C(=O)/C=C/c2ccc(OC)c(OC)c2OC)cc1OC		2.4 µM		
C#CCOc1ccc(C(=O)/C=C/c2ccc(OC)cc2OC)cc1OC	> 20 µM	14.5 µM		
CCN(CC)CCCC(C)Nc1ccnc2cc(Cl)ccc12 (stereo unspecified) [CHLOROQUINE]				1.91 equiv
Cc1cn([C@H]2C[C@H](N=[N+]=[N-])[C@@H](CO)O2)c(=O)[nH]c1=O [ZIDOVUDINE]	> 20 µM	> 20 µM	> 20 µM	
